According to ChEMBL document CHEMBL1148642, “(2S,3S)-3-Amino-4-(3,3-difluoropyrrolidin-1-yl)-N,N-dimethyl-4-oxo-2-(4-[1,2,4]triazolo[1,5-a]-pyridin-6-ylphenyl)butanamide: a selective alpha-amino amide dipeptidyl peptidase IV inhibitor for the treatment of type 2 diabetes” (J Med Chem, 2006):

Experiments:
Xaa-Pro aminopeptidase 1 = Xaa-Pro aminopeptidase 1 (Homo sapiens, UniProt Q9NQW7); test: Inhibition of aminopeptidase P
Dipeptidyl peptidase 8 = Dipeptidyl peptidase 8 (Homo sapiens, UniProt Q6V1X1); test: Inhibition of DPP8
Chain of Dipeptidyl peptidase 8 (Q6V1X1 whole entry): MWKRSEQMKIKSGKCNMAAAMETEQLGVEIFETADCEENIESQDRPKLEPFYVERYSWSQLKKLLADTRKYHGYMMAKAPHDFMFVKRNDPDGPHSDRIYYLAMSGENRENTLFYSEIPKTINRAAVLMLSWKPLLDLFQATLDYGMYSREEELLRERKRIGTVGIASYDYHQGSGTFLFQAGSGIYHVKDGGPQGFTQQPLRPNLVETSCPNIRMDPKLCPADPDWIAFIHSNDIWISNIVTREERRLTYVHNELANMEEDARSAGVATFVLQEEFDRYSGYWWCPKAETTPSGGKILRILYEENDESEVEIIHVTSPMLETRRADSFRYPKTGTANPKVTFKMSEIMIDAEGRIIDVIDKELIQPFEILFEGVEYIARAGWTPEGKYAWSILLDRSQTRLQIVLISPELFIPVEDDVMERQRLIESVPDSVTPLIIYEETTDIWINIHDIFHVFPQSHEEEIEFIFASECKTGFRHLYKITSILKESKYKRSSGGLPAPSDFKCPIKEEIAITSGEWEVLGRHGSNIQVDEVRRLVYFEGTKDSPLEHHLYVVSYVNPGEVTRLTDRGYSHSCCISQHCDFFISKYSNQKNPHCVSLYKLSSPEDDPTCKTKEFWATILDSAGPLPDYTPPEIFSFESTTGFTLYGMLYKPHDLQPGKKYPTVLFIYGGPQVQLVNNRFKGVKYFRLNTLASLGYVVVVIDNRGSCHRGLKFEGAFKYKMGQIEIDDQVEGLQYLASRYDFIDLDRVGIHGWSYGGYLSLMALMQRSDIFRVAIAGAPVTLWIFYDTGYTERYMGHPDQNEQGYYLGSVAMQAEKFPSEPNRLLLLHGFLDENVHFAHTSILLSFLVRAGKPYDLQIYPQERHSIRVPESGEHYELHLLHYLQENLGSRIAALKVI

Dipeptidyl peptidase 4 [1] = target: T1, Dipeptidyl peptidase 4 (Homo sapiens, UniProt P27487); test: Inhibition of DPP4 in presence of 50% human serum
T1 sequence (P27487 whole entry): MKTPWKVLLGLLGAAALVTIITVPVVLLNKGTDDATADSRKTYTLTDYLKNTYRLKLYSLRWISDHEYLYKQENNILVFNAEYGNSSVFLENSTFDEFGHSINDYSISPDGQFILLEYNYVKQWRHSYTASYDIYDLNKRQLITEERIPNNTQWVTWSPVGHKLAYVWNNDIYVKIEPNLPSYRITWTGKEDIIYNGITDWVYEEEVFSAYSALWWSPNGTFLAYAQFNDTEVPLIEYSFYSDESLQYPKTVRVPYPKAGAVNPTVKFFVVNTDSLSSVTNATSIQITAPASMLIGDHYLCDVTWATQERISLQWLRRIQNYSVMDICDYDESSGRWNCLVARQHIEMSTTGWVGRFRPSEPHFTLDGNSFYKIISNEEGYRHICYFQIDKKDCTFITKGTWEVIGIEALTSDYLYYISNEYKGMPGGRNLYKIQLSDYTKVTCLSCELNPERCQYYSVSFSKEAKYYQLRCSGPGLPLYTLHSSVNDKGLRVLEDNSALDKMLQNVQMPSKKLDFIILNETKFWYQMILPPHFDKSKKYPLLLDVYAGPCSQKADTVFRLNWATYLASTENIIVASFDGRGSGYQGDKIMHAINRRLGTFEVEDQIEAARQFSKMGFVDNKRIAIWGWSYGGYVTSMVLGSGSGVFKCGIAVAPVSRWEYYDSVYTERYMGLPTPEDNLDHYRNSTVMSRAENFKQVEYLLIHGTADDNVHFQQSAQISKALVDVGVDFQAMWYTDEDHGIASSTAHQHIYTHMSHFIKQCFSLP

Prolyl endopeptidase FAP = target: T2, Prolyl endopeptidase FAP (Homo sapiens, UniProt Q12884); test: Inhibition of FAP
T2 sequence (Q12884 whole entry): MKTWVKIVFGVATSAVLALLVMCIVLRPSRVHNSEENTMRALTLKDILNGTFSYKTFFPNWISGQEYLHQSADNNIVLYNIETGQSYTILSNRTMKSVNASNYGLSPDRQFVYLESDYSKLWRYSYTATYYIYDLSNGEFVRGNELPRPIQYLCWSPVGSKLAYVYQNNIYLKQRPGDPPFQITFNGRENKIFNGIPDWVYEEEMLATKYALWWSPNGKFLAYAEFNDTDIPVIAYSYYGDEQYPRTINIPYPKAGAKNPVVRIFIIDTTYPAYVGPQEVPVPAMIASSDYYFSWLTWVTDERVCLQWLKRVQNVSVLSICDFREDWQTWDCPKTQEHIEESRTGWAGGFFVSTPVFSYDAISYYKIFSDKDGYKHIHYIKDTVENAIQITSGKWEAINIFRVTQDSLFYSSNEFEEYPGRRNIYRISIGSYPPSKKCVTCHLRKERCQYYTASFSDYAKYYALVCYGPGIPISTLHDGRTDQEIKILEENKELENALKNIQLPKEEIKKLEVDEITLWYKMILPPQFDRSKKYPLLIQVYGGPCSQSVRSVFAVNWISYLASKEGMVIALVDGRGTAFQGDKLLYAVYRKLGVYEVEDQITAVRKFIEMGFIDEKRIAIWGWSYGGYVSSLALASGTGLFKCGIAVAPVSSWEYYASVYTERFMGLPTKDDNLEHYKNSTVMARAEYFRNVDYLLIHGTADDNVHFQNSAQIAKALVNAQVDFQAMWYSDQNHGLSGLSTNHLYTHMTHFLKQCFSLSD

[2] = Plasma clearance in rat at 1 mg/kg, iv or 2 mg/kg, po; type: ADME, organism-based
[3] = Bioavailability in rat at 1 mg/kg, iv and 2 mg/kg, po; type: ADME, organism-based; settings: in vivo
Dipeptidyl peptidase 4 [4] = target: T1, Dipeptidyl peptidase 4; test: Inhibition of DPP4
Rattus norvegicus = test: AUC in rat at 2 mg/kg, po normalized to 1 mg/kg; type: ADME, organism-based, Plasma; settings: in vivo
Dipeptidyl peptidase 2 = Dipeptidyl peptidase 2 (Homo sapiens, UniProt Q9UHL4); test: Inhibition of QPP
Xaa-Pro dipeptidase = target: T3, Xaa-Pro dipeptidase (Homo sapiens, UniProt P12955); test: Inhibition of prolidase
T3 sequence (P12955 whole entry): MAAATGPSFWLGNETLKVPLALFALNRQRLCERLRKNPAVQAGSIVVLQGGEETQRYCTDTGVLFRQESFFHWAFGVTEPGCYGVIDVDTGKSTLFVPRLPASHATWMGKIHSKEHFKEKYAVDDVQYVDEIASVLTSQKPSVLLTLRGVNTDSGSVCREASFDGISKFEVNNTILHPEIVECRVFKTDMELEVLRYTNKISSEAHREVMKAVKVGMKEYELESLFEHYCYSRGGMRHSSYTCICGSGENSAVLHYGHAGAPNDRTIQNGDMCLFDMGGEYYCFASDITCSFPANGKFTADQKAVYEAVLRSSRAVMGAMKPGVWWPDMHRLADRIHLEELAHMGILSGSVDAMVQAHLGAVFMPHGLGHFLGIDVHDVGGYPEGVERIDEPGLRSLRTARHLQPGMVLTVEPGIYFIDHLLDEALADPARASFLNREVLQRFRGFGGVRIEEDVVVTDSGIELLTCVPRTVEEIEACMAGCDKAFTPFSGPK

Dipeptidyl peptidase 9 = Dipeptidyl peptidase 9 (Homo sapiens, UniProt Q86TI2); test: Inhibition of DPP9
Chain of Dipeptidyl peptidase 9 (Q86TI2 whole entry): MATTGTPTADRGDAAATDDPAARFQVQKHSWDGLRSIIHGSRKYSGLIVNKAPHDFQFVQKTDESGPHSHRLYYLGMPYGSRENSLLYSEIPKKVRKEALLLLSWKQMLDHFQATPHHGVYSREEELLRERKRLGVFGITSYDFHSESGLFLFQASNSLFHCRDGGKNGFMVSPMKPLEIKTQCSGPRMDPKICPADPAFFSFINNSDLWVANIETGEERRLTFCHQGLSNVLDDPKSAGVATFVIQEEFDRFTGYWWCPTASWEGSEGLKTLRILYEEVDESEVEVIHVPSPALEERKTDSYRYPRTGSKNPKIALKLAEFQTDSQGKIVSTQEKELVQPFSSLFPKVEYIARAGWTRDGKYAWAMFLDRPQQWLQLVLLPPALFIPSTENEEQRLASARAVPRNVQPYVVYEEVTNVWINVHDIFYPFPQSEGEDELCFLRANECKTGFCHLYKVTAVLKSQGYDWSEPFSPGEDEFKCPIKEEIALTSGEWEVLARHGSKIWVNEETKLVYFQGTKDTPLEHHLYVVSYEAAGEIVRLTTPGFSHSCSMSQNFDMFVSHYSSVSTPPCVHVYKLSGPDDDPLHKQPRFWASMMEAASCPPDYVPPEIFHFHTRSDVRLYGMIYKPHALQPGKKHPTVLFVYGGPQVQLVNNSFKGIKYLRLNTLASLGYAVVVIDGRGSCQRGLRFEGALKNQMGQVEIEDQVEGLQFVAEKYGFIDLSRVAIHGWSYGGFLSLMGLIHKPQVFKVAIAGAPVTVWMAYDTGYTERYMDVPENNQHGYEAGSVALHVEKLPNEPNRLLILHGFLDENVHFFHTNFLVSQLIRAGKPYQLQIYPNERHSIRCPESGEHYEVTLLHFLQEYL

[5] = Cmax in rat at 2 mg/kg, po; type: ADME, organism-based; set-up: dose 2 mg/kg, route oral; settings: in vivo
[6] = Half life in rat at 1 mg/kg, iv or 2 mg/kg, po; type: ADME, organism-based; settings: in vivo
[7] = Half life in dog at 1 mg/kg, iv or 2 mg/kg, po; type: ADME, organism-based, Canis lupus familiaris; settings: in vivo
[8] = Bioavailability in dog at 1 mg/kg, iv and 2 mg/kg, po; type: ADME, organism-based, Canis lupus familiaris; settings: in vivo
[9] = Plasma clearance in dog at 1 mg/kg, iv or 2 mg/kg, po; type: ADME, organism-based, Canis lupus familiaris
[10] = target: Sodium channel protein type 5 subunit alpha (Homo sapiens, UniProt Q14524); test: Inhibition of human cardiac sodium channel
In short: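 Membranes from HEK293 cells stably expressing human cardiac Na+ channel hNav1.5 (40-80 µg), with [3H]-BPBTS (1 nM final), in 20 mM Tris-HCl pH 7.4 with 0.01 mg/mL bacitracin. Incubated 16 h at room temperature with shaking, then filtered and scintillation counted. Nonspecific binding was taken with 5 µM unlabeled ligand; total binding with DMSO only.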

[11] = Cmax in dog at 2 mg/kg, po; type: ADME, organism-based, Canis lupus familiaris; set-up: dose 2 mg/kg, route oral; settings: in vivo
[12] = target: Voltage-dependent L-type calcium channel subunit alpha-1S (Oryctolagus cuniculus, UniProt P07293); test: Inhibition of rabbit skeletal muscle L-type calcium channel
Chain of Voltage-dependent L-type calcium channel subunit alpha-1S (P07293 whole entry): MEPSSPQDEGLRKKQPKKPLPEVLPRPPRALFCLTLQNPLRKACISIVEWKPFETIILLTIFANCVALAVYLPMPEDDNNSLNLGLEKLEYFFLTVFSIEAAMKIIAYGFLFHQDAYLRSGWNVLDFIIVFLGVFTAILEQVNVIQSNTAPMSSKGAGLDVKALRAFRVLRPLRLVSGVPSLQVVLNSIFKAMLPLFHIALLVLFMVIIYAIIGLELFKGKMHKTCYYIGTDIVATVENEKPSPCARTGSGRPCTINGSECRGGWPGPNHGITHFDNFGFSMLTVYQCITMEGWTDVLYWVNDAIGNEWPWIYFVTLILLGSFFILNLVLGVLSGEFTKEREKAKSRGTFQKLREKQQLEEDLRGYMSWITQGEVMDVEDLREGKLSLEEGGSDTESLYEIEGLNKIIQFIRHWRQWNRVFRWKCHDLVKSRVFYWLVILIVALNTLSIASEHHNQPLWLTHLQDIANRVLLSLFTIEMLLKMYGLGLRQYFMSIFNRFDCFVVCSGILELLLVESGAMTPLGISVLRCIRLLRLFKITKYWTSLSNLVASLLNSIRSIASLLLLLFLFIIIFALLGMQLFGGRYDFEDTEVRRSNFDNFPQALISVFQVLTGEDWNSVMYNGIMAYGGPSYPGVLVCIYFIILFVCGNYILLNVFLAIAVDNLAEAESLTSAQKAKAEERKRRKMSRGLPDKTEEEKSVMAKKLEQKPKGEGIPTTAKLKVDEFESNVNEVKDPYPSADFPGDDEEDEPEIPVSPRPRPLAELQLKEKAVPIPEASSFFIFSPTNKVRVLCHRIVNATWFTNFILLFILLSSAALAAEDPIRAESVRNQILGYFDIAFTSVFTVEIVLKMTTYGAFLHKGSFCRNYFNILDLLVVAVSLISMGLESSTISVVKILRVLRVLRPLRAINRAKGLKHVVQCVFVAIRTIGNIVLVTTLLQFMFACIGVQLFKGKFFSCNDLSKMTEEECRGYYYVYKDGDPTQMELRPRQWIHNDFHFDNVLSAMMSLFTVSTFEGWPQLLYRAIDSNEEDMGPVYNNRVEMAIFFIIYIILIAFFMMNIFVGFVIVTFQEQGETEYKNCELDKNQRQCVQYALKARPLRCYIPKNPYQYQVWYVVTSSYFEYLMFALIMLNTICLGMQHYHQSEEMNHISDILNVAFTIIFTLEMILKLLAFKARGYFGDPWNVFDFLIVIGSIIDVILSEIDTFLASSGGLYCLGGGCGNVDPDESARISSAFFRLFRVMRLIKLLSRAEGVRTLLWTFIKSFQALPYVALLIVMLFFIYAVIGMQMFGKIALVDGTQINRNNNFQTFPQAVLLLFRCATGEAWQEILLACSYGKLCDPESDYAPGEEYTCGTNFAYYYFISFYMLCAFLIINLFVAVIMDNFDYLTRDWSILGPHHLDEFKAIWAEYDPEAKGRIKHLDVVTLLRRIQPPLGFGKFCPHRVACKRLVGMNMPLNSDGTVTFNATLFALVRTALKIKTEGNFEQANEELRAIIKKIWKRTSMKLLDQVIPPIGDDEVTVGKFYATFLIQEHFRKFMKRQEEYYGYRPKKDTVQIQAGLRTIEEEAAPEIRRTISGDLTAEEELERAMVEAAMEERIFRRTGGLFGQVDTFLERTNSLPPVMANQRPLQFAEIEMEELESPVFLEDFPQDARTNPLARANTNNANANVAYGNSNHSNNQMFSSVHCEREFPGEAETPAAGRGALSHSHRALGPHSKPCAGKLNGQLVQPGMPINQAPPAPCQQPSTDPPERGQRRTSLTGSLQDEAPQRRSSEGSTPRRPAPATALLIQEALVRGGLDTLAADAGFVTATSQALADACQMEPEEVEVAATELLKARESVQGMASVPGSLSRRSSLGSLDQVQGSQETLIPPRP
In short: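 Rabbit skeletal muscle membranes (40-70 µg) with [3H]-diltiazem (20 nM final) in 50 mM Tris pH 7.4. Serially diluted compound added; incubated 60 min at room temperature with shaking. Filtered through PEI-soaked filters, washed three times with ice-cold buffer, then counted. Nonspecific binding in 20 µM unlabeled diltiazem; total binding with DMSO only.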

Canis familiaris = test: AUC in dog at 2 mg/kg, po normalized to 1 mg/kg; type: ADME, organism-based, Canis lupus familiaris, Plasma; settings: in vivo
[13] = target: Voltage-gated inwardly rectifying potassium channel KCNH2 (Homo sapiens, UniProt Q12809); test: Inhibition of hERG; type: toxicity

Chain of Xaa-Pro aminopeptidase 1 (Q9NQW7 whole entry): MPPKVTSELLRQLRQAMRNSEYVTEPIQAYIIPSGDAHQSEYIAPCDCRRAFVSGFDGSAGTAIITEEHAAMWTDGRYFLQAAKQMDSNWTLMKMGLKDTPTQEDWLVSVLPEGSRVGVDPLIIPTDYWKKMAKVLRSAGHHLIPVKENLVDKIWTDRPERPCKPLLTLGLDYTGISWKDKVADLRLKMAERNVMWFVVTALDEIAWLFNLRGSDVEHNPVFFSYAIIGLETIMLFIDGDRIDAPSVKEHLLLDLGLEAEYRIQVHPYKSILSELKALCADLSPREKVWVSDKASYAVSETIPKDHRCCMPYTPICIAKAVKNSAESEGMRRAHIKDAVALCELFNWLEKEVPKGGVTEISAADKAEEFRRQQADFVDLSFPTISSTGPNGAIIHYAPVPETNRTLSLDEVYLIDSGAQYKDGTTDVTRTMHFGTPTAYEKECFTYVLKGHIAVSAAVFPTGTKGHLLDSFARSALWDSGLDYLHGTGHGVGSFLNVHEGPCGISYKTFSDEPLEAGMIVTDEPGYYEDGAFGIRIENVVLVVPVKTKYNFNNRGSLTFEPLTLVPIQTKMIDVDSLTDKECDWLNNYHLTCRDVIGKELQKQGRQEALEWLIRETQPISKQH

Structure (SMILES) | IC50 (Xaa-Pro aminopeptidase 1) | IC50 (Dipeptidyl peptidase 8) | IC50 (Dipeptidyl peptidase 4 [1]) | IC50 (Prolyl endopeptidase FAP) | clearance [2] | bioavailability [3] | IC50 (Dipeptidyl peptidase 4 [4]) | AUC (Rattus norvegicus) | IC50 (Dipeptidyl peptidase 2) | IC50 (Xaa-Pro dipeptidase) | IC50 (Dipeptidyl peptidase 9) | Cmax [5] | half-life [6] | half-life [7] | clearance [9] | Cmax [11] | AUC (Canis familiaris) | other results
CN(C)C(=O)[C@@H](c1ccc(-c2ccn3ncnc3c2)cc1)[C@H](N)C(=O)N1CC[C@H](F)C1.O=C(O)C(F)(F)F | > 40 µM | > 100 µM | 0.035 µM | > 40 µM | 10 mL/min/kg | 21% | 0.0053 µM | 0.83 µM·h | 14 µM | > 40 µM | > 100 µM | 0.6 µM | 1.7 h |  |  |  |  | 
Cc1c(-c2ccc([C@H](C(=O)N(C)C)[C@H](N)C(=O)N3CC[C@H](F)C3)cc2)ccc2ncnn12 | > 40 µM | > 100 µM | 0.061 µM | > 40 µM |  |  | 0.0086 µM |  | > 100 µM | > 40 µM | > 100 µM |  |  |  |  |  |  | 
CN(C)C(=O)[C@@H](c1ccc(-c2ccc3nccn3c2)cc1)[C@H](N)C(=O)N1CC[C@H](F)C1 | > 40 µM | > 100 µM | 0.133 µM | > 40 µM |  |  | 0.013 µM |  | > 100 µM | > 40 µM | > 100 µM |  |  |  |  |  |  | 
Cc1nc2ccc(-c3ccc([C@H](C(=O)N(C)C)[C@H](N)C(=O)N4CC[C@H](F)C4)cc3)cn2n1 | > 40 µM | > 100 µM | 0.223 µM | > 40 µM |  |  | 0.022 µM |  | > 100 µM | > 40 µM | > 100 µM |  |  |  |  |  |  | 
CN(C)C(=O)[C@@H](c1ccc(-c2ccn3nccc3n2)cc1)[C@H](N)C(=O)N1CCC(F)(F)C1.O=C(O)C(F)(F)F | > 40 µM | > 100 µM | 0.057 µM | > 40 µM | 1.4 mL/min/kg | 79% | 0.0075 µM | 24 µM·h | 18 µM | > 40 µM | > 100 µM | 8.9 µM | 2.7 h | 3.1 h | 1 mL/min/kg | 22 µM | 38 µM·h | bioavailability [8]: 100%; IC50 [10]: 60 µM; IC50 [12]: 15 µM
CN(C)C(=O)[C@@H](c1ccc(-c2ccc3ncnn3c2)cc1)[C@H](N)C(=O)N1CC(F)C1.O=C(O)C(F)(F)F | > 40 µM | > 100 µM | 0.041 µM | > 40 µM | 7.3 mL/min/kg | 37% | 0.0027 µM | 2.2 µM·h | > 100 µM | > 40 µM | > 100 µM | 2.4 µM | 2.1 h | 2 h | 6.1 mL/min/kg | 4 µM | 6.9 µM·h | bioavailability [8]: 100%
CN(C)C(=O)[C@@H](c1ccc(-c2ccc3nccn3n2)cc1)[C@H](N)C(=O)N1CC[C@H](F)C1 | > 40 µM | > 100 µM | 0.177 µM | > 40 µM |  |  | 0.013 µM |  | > 100 µM | > 40 µM | > 100 µM |  |  |  |  |  |  | 
Cc1cc(-c2ccc([C@H](C(=O)N(C)C)[C@H](N)C(=O)N3CC[C@H](F)C3)cc2)cn2ncnc12 | > 40 µM | > 100 µM | 0.64 µM | > 40 µM |  |  | 0.15 µM |  | > 100 µM | > 40 µM | > 100 µM |  |  |  |  |  |  | 
CN(C)C(=O)[C@@H](c1ccc(-c2ccc(=O)n(C)c2)cc1)[C@H](N)C(=O)N1CC[C@H](F)C1.O=C(O)C(F)(F)F | > 40 µM | > 100 µM | 0.079 µM | > 40 µM | 15 mL/min/kg | 2% | 0.008 µM | 0.048 µM·h | > 100 µM | > 40 µM | > 100 µM | 0.021 µM | 1.2 h |  |  |  |  | 
CN(C)C(=O)[C@@H](c1ccc(-c2ccn3nccc3n2)cc1)[C@H](N)C(=O)N1CC[C@H](F)C1.O=C(O)C(F)(F)F | > 40 µM | > 100 µM | 0.053 µM | > 40 µM | 3.3 mL/min/kg | 46% | 0.008 µM | 5.6 µM·h | 63 µM | > 40 µM | > 100 µM | 3.9 µM | 4.3 h |  |  |  |  | 
CN(C)C(=O)[C@@H](c1ccc(-c2ccn3ncnc3c2)cc1)[C@H](N)C(=O)N1CCC(F)(F)C1.O=C(O)C(F)(F)F | > 40 µM | > 100 µM | 0.034 µM | > 40 µM | 1.8 mL/min/kg | 69% | 0.0062 µM | 15 µM·h | 26 µM | > 40 µM | > 100 µM | 7.8 µM | 1.1 h | 3.4 h | 1.5 mL/min/kg | 9.5 µM | 20 µM·h | IC50 [13]: 16 µM; bioavailability [8]: 81%; IC50 [10]: > 100 µM; IC50 [12]: 54 µM
CN(C)C(=O)[C@@H](c1ccc(-c2ccc3ncnn3c2)cc1)[C@H](N)C(=O)N1CC[C@H](F)C1.O=C(O)C(F)(F)F | > 40 µM | > 100 µM |  | > 40 µM | 7 mL/min/kg |  |  | 2.4 µM·h | > 100 µM | > 40 µM | > 100 µM | 2.3 µM | 2 h | 2.4 h | 3.1 mL/min/kg | 6.6 µM | 12 µM·h | 
CN(C)C(=O)[C@@H](c1ccc(-c2ccc3ncnn3c2)cc1)[C@H](N)C(=O)N1CCCC1.O=C(O)C(F)(F)F | > 40 µM | > 100 µM | 0.063 µM | > 40 µM | 7.7 mL/min/kg | 46% | 0.0052 µM | 2.9 µM·h | > 100 µM | > 40 µM | 14 µM | 2.1 µM | 1.6 h | 1.1 h | 5.9 mL/min/kg | 5.9 µM | 6.8 µM·h | bioavailability [8]: 98%
CN(C)C(=O)[C@@H](c1ccc(-c2ccc3nncn3c2)cc1)[C@H](N)C(=O)N1CC[C@H](F)C1.O=C(O)C(F)(F)F | > 40 µM | > 100 µM | 0.016 µM | > 40 µM | 34 mL/min/kg | 0.76% | 0.0041 µM | 0.009 µM·h | > 100 µM | > 40 µM | > 100 µM | 0.008 µM | 1.1 h |  |  |  |  | 
